LEDGF integ inh: blockers of LEDGF/p75-dependent integrase strand transfer – biochemical, TR-FRET, high throughput, primary screen. TR-FRET IN-LEDGF/p75 DNA integration, Eu/Cy5. AID 743269, 2014. HIV-1 integrase (with human LEDGF/p75). actives 0.64% (n = 370,000). inhibition, % at 3.7 µM;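 active = inhibition above the screen-wide mean plus 3 SD, cut at about 13% in these data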;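 note: signal is the Cy5 over europium emission ratio at 671 and 618 nm; 0% = plate median of compound wells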
Rin1-Abl PPI inh: inhibitors of Rin1-Abl protein binding, primary screen, biochemical, TR-FRET | Tyrosine-protein kinase ABL1 (Homo sapiens) + Ras and Rab interactor 1 (Homo sapiens), … | inhibition, % at 7.35 µM | actives 0.4% (n = 360,000) | AID 588664, 2011; in the data active = inhibition above about 5%, passing the limit was not always enough
MBD2 inh: inhibitors of MBD2 binding to methylated DNA, primary screen, biochemical, TR-FRET, DNA-binding domain, human. Methyl-CpG-binding domain protein 2 (Homo sapiens), Q9UBB5. MBD2 binding to methylated oligonucleotide. inhibition, % at 4.4 µM. actives 0.31% (n = 370,000). AID 686964, 2013; in the data active = inhibition above about 13%
Target sequence (Q9UBB5 whole entry, looked up, the tested form may be a part): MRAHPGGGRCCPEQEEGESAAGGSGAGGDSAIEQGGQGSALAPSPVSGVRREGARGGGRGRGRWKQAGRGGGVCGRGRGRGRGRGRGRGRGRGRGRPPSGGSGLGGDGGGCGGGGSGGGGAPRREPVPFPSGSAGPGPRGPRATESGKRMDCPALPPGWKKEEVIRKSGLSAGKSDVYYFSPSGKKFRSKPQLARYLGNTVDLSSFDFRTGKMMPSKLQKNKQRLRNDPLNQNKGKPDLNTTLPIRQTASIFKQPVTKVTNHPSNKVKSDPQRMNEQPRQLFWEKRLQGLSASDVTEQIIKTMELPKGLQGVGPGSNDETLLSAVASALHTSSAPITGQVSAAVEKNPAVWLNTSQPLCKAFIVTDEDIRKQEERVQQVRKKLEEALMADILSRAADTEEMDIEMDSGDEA
UHRF1 binding: UHRF1 methylated DNA binding inhibitors, primary screen, counter-screen for MBD2 inhibitor project, biochemical, TR-FRET, human UHRF1, single concentration; AID 687016, 2013; UHRF1 binding to methylated oligo; inhibition, % at 4.4 µM; E3 ubiquitin-protein ligase UHRF1 (Homo sapiens), Q96T88; actives 0.75% (n = 370,000); in the data active = inhibition above about 21%;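 note: UHRF1 SRA domain binding a hemimethylated CpG hairpin DNA probe; 0% = median of test compound wells and 100% = reference inhibitor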
TDP2 absorb: human TDP2 enzyme inhibitors, primary screen, biochemical, epi absorbance, recombinant enzyme; Tyrosyl-DNA phosphodiesterase 2 (Homo sapiens), O95551; T5PNP hydrolysis, p-nitrophenol absorbance 415 nm; inhibition, % at 12.8 µM; actives 0.34% (n = 370,000); AID 720702, 2013;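 active = inhibition above the mean of all tested compounds plus 3 SD, set per campaign, cut at about 25% in these data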;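 note: 0% = DMSO with enzyme and 100% = buffer with substrate but no TDP2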
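Read-out basis: percent inhibition. System: recombinant human TDP2. Buffer or medium: Mg2+-containing Tris-HCl buffer, pH 7.5. Repeats: single replicate. Timing: reaction 2 h, 37 °C. Benchmarks: high control without enzyme, low control DMSO plus TDP2. Probe or stimulus: 5 mM T5PNP. Doses: 12.8 µM only. Measured by: epi absorbance of p-nitrophenol freed from T5PNP by hydrolysis.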
TDP2 confirm: human TDP2 enzyme inhibitors, retest, confirmation, biochemical, epi absorbance, recombinant enzyme | shares compounds with TDP2 absorb | absorbance read-out | inhibition, % at 12.8 µM | actives 22% (n = 1,100) | AID 743263, 2014; in the data active = inhibition above about 25%;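 note: 0% = vehicle with enzyme and 100% = no enzyme buffer only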
IN multimer act: HIV-1 IN multimer formation enhancers, counter-screen for LEDGF/p75 integration inhibitor project, biochemical, TR-FRET; shares compounds with LEDGF integ inh; TR-FRET HIV-1 integrase multimerization; activation, % at 7.7 µM; actives 17% (n = 2,000); AID 1053131, 2014; in the data active = activation above about 8.9%
TRFRET interf: TR-FRET optical interference artefacts, confirmation, artefact control for LEDGF/p75-dependent integration inhibitor project, biochemical, HIV-1 IN multimerization; shares compounds with LEDGF integ inh; TR-FRET optical interference counterscreen; inhibition, % at 7.7 µM; 2,000 tested, under 10 active; AID 1053135, 2014;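 active = inhibition above the mean over all tested compounds plus 3 SD, which no compound reached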;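 note: 0% = integrase with antibodies and DMSO and 100% = antibodies without integrase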
IN-LEDGF confirm: inhibitors of HIV-1 IN-LEDGF/p75 DNA integration, confirmation, biochemical, TR-FRET; shares compounds with LEDGF integ inh; TR-FRET LEDGF/p75-dependent HIV-1 integration; inhibition, % at 3.7 µM; actives 36% (n = 2,000); AID 1053136, 2014; in the data active = inhibition above about 14%
Numbers without * were called inactive; . = no result given. The list is not random: actives were taken first. Their share in the collection is about 1.9%.

SMILES	LEDGF integ inh	Rin1-Abl PPI inh	MBD2 inh	UHRF1 binding	TDP2 absorb	TDP2 confirm	IN multimer act	TRFRET interf	IN-LEDGF confirm
COc1cccc(C(=O)NCCN2CCC3(CC2)C(=O)NCN3c2ccccc2)c1	-2	.	1	-1	1	.	.	.	.
COc1ccccc1N1CCN(CCc2c[nH]c3cc4c(cc23)OCO4)CC1	-6	0	-1	-1	-8	.	.	.	.
CCCCn1c(=O)c(C=Nc2ccc(Cl)cc2)c(O)n(Cc2ccco2)c1=O	2	3	-2	-1	-6	.	.	.	.
CCN1CCN(c2ccc(N)cc2)CC1	0	0	3	5	32*	6	.	.	.
CCCCn1c(NS(=O)(=O)c2ccccc2)c(C(=O)OCC)c2nc3ccccc3nc21	31*	8	7	12	88*	83*	0	-1	66*
COc1ccc(C[C@@H]2c3cc(O)c(OC)cc3CCN2C)cc1O	0	2	0	-2	14	.	.	.	.
CC(C)CCNC(=O)c1c(N)n(CC2CCCO2)c2nc3ccccc3nc12 (stereo not given)	-1	8	-2	-7	-1	.	.	.	.
Cc1cccc(N=Cc2c(O)n(-c3ccccc3C)c(=O)[nH]c2=O)c1	-2	3	3	-5	7	.	.	.	.
CC(C)CN1CCN(Cc2cccc3c2OCO3)CC1CCO (stereo not given)	-1	-3	-4	8	-5	.	.	.	.
CCn1c(=O)n(CC)c2cc([N+](=O)[O-])c(N3CCNCC3)cc21	-10	-9	-18	-10	-11	.	.	.	.
CCc1nc2ccccc2c(=O)n1-c1ccccc1OC	25*	-3	0	3	2	.	1	-3	-5
COc1cc2c(cc1O)[C@@H]1Cc3ccc(OC)c(O)c3CN1CC2	38*	0	-2	6	54*	38*	6	-20	44*
CN1C(=O)NC(=O)/C(=C/c2ccc([N+](=O)[O-])s2)C1=O	3	-1	-2	9	25*	21	.	.	.
COc1ccc(OC)c(N2C(=O)NC(=O)/C(=C\c3ccc([N+](=O)[O-])s3)C2=O)c1	11	1	-3	3	28*	18	.	.	.
Clc1ccc(NC2=NCCCS2)cc1Cl	-2	0	0	1	5	.	.	.	.
C=CCn1c(O)c(C=Nc2ccc(F)cc2)c(=O)[nH]c1=O	-4	-3	-5	-2	8	.	.	.	.
CCC(C)N1Cc2ccccc2C1=N (stereo not given)	3	-2	4	-2	4	.	.	.	.
S=P(c1ccccc1)(c1ccccc1)c1c[n+](Cc2ccccc2)c2ccccn12	-4	.	0	0	-5	.	.	.	.
O=P(C(Cl)Cl)(N1CCOCC1)N1CCOCC1	1	1	3	-3	30*	4	.	.	.
CCN(CC)c1ccc(/C=C2/C(=O)NC(=O)N(CC3CCCO3)C2=O)cc1 (stereo not given)	-1	0	2	-6	3	.	.	.	.
COc1ccccc1CN1CCN(C(=O)COc2ccc3ccccc3c2)CC1	1	-4	3	-2	25*	6	.	.	.
O=[N+]([O-])c1ccc(N2CCOCC2)c2cccnc12	0	-3	-2	14	-2	.	.	.	.
COCCCn1c(N)c(C(=O)Nc2sc3c(c2C(=O)OC)CCCC3)c2nc3ccccc3nc21	11	-4	2	4	35*	4	.	.	.
C[C@]12CCC3C(CC[C@H]4C[C@H](N)CC[C@]34C)C1CC[C@H]2O (stereo not given in full)	21*	1	-2	1	-8	.	-3	15	-1
c1ccc(Cc2cnc(N3CCNCC3)nc2)cc1	-12	.	0	0	6	.	.	.	.
SMILES	LEDGF integ inh	Rin1-Abl PPI inh	MBD2 inh	UHRF1 binding	TDP2 absorb	TDP2 confirm	IN multimer act	TRFRET interf	IN-LEDGF confirm
COCCCn1c(N)c(C(=O)Nc2ccccc2)c2nc3ccccc3nc21	-3	0	0	-4	9	.	.	.	.
NN=C1C(Cl)=C(Cl)C(Cl)=C1Cl	22*	0	13	40*	-8	.	-1	5	3
O=C1CN=C(c2cccc(Br)c2)c2cc(Br)ccc2N1	-6	0	0	-1	15	.	.	.	.
COc1ccc(-c2ccc3c(c2)CN(c2cccc(Cl)c2)Cc2cnnn2-3)cc1	73*	5	11	25*	-9	.	-1	5	14*
CC(C)(C)OC(=O)c1c(N)n(Cc2ccco2)c2nc3ccccc3nc12	35*	1	-7	10	67*	-4	2	-5	-5
COc1ccc(N2C(=O)NC(=O)/C(=C\c3ccccc3[N+](=O)[O-])C2=O)cc1	0	1	-2	-2	3	.	.	.	.
CC(C)n1c(=O)c(C=Nc2ccc(S(N)(=O)=O)cc2)c(O)n(Cc2ccco2)c1=O	17*	-1	7	8	-1	.	0	1	5
COCCCn1c(N)c(C(=O)NCc2ccco2)c2nc3ccccc3nc21	33*	.	13	16	92*	15	-4	16	52*
Nc1c(C(=O)OCc2ccccc2)c2nc3ccccc3nc2n1Cc1cccs1	6	2	-3	-7	25*	-3	.	.	.
CCOC(=O)CC[C@@H]1CC[C@]2(CCCN(Cc3ccncc3)C2)O1	2	.	-6	1	5	.	.	.	.
O=C1NC(=O)N(c2ccccc2)C(=O)/C1=C\c1ccc([N+](=O)[O-])s1	8	.	-2	5	-5	.	.	.	.
O=C1NC(=O)C(=Cc2cc3c(cc2[N+](=O)[O-])OCO3)C(=O)N1	21*	0	-7	-4	17	.	7	-25	0
C=CCN1C(=O)NC(=O)/C(=C/c2ccoc2)C1=O	14*	1	3	28*	3	.	2	-9	42*
